# According to ChEMBL document CHEMBL1129246, “Cardiovascular characterization of pyrrolo[2,1-d][1,5]benzothiazepine derivatives binding selectively to the peripheral-type benzodiazepine receptor (PBR): from dual PBR affinity and calcium antagonist activity to novel and selective calcium entry blockers” (J Med Chem, 1996):
# pEC50, pIC50: −log10 of the molar value.
# What was measured:
# Translocator protein [1] = biological target: T1, Translocator protein (Rattus norvegicus, UniProt P16257); experiment: Ability to inhibit [3H]-PK 11195 binding to peripheral-type benzodiazepine receptor(PBR) in rat cerebral cortex homogenate; Not active; format: tissue-based
# [2] = biological target: T2, Voltage-gated L-type calcium channel (Rattus norvegicus, UniProt P22002+Q02485+P27732); experiment: (§1) Inhibition of [3H]nitrendipine binding to L-type calcium channel receptor(CCR) in rat cerebral cortex homogenate; format: tissue-based
# In short: (§2)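 Male Sprague–Dawley rat cortex homogenised in 50 mM Na-HEPES pH 7.4, washed five times, pellet stored at -70 °C. Incubated 90 min at 0 °C in the dark with 3×10^-10 M [3H]nitrendipine; compounds dissolved in 5% DMSO. Filtration, scintillation counting. IC50 by log-probit analysis of six displacer concentrations in triplicate. Ki by Prusoff's equation using Kd 0.25 nM.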
# Cavia porcellus [3] = species: Cavia porcellus; experiment: [Ca2+] antagonistic activity on K+ depolarized guinea pig aortic strips (at 5(10e-5) M).; format: functional, Aorta
# In short: (§3)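 Guinea pig aortic strips under 1 g resting force, equilibrated 1 h in PSS, then contracted with 80 mmol/L KCl. At plateau (~30 min), compounds in DMSO added cumulatively at 0.1–50 μmol/L and relaxation recorded.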
# Cavia porcellus [4] = species: Cavia porcellus; experiment: Percent decrease of negative inotropic activity on isolated guinea pig left atrium at 5*10e-5 M; format: functional, Cardiac atrium
# In short: (§4)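 Guinea pig atria (300–400 g, either sex) in oxygenated Tyrode at 35 °C, pH 7.4. Right atria beat spontaneously; left atria paced at 1 Hz. Isometric force recorded after 45–60 min stabilisation. Cumulative concentrations 0.1–50 μmol/L in DMSO (bath ≤0.3%). Potency from log concentration–response curves by probit analysis, n = 6–8.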
# Cavia porcellus [5] = species: Cavia porcellus; experiment: Activity of chronotropic negative potency on guinea pig spontaneously beating right atrium; format: functional, Cardiac atrium; in short: as §4
# [6] = biological target: T3, Voltage-dependent L-type calcium channel subunit alpha-1C (Rattus norvegicus, UniProt P22002); experiment: Ability to inhibit [3H]nitrendipine binding to the L-type calcium channel receptor(CCR) in rat heart homogenate.; format: tissue-based
# In short: (§5)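 Rat hearts perfused through the aorta with ice-cold saline, then homogenised in 50 mM Na-HEPES pH 7.4, filtered through cheesecloth and washed five times. Incubated 90 min at 0 °C in the dark with 3×10^-10 M [3H]nitrendipine; compounds in 5% DMSO. IC50 by log-probit analysis of six displacer concentrations in triplicate.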
# [7] = biological target: T2, Voltage-gated L-type calcium channel; experiment: Ability to inhibit [3H]nitrendipine binding to the calcium channel receptor(CCR) in rat cerebral cortex homogenate.; format: tissue-based
# Translocator protein [8] = biological target: T1, Translocator protein; experiment: Ability to inhibit [3H]-PK 11195 binding to peripheral-type benzodiazepine receptor(PBR) in rat cerebral cortex homogenate.; format: tissue-based; conditions: for pIC50: read-out: IC50
# [9] = biological target: T3, Voltage-dependent L-type calcium channel subunit alpha-1C; experiment: Ability to inhibit [3H]nitrendipine binding to the L-type calcium channel receptor(CCR) in rat heart homogenate; format: tissue-based
# In short: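 Rat heart perfused via aorta with ice-cold saline, homogenized in 50 mM Na-HEPES pH 7.4, filtered through cheesecloth, washed five times at 48000g, and stored at -70 °C. Homogenate incubated 90 min at 0 °C in the dark with 3×10^-10 M [3H]nitrendipine; compounds in 5% DMSO. Bound counts taken after filtration. IC50 by log-probit from six concentrations in triplicate.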
# [10] = biological target: T2, Voltage-gated L-type calcium channel; experiment: as §1; format: tissue-based; remark: listed apart in the source
# In short: as §2, with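 “triplicate.” for “triplicate. Ki by Prusoff's equation using Kd 0.25 nM.”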
# Cavia porcellus [11] = species: Cavia porcellus; experiment: [Ca2+] antagonistic activity on K+ depolarized guinea pig aortic strips (at 5(10e-5) M); format: functional, Aorta; in short: as §3
# Cavia porcellus [12] = species: Cavia porcellus; experiment: Percent decrease of negative inotropic activity on isolated guinea pig left atrium at 1*10e-5 M; format: functional, Cardiac atrium; in short: as §4
# Cavia porcellus [13] = species: Cavia porcellus; experiment: Activity of inotropic negative potency on stimulated guinea pig left atrium; format: functional; conditions: Cardiac atrium, read-out: ED50 (the source's name); in short: as §4
# Cavia porcellus [14] = species: Cavia porcellus; experiment: Percent decrease of negative chronotropic activity on isolated guinea pig spontaneously beating right atrium at 1*10e-4 M; format: functional, Cardiac atrium
# Cavia porcellus [15] = species: Cavia porcellus; experiment: IC50 activity of [Ca2+] antagonistic potency on K+ depolarized guinea pig aortic strips; format: functional; conditions: Aorta; in short: as §3
# Cavia porcellus [16] = species: Cavia porcellus; experiment: Percent decrease of negative chronotropic activity on isolated guinea pig spontaneously beating right atrium at 1*10e-5 M; format: functional, Cardiac atrium; in short: as §4
# Cavia porcellus [17] = species: Cavia porcellus; experiment: Activity of chronotropic negative potency on guinea pig spontaneously beating right atrium.; format: functional, Cardiac atrium; in short: as §4
# [18] = biological target: T3, Voltage-dependent L-type calcium channel subunit alpha-1C; experiment: Ability to inhibit [3H]nitrendipine binding to the L-type calcium channel receptor(CCR) in rat heart homogenate; Not active; format: tissue-based; in short: as §5
# Cavia porcellus [19] = species: Cavia porcellus; experiment: [Ca2+] antagonistic activity on K+ depolarized guinea pig aortic strips at 5*10e-5 M; format: functional, Aorta; in short: as §3
# [20] = biological target: T2, Voltage-gated L-type calcium channel; experiment: Ability to inhibit [3H]nitrendipine binding to the calcium channel receptor(CCR) in rat cerebral cortex homogenate; Not active; format: tissue-based; in short: as §2
# Cavia porcellus [21] = species: Cavia porcellus; experiment: [Ca2+] antagonistic activity on K+ depolarized guinea pig aortic strips at 10e-4 M; format: functional; conditions: Aorta
# Cavia porcellus [22] = species: Cavia porcellus; experiment: Activity of inotropic negative potency on stimulated guinea pig left atrium.; format: functional; conditions: Cardiac atrium, read-out: ED50 (the source's name)
# In short: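 Isolated left atria from guinea pigs (300–400 g, either sex), Tyrode PSS gassed with 95% O2–5% CO2, 35 °C, pH 7.4, driven at 1 Hz by rectangular pulses; isometric force recorded after 45–60 min stabilization.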
# Cavia porcellus [23] = species: Cavia porcellus; experiment: Percent decrease of negative chronotropic activity on isolated guinea pig spontaneously beating right atrium at 1*10e-6 M; format: functional, Cardiac atrium; in short: as §4
smiles,measurement,setting,value
COc1ccc(C2=C(OC(=O)c3cc(OC)c(OC)c(OC)c3)c3cccn3-c3cc(C(F)(F)F)ccc3S2)cc1,IC50,Translocator protein [1],Not Active
CC(=O)O[C@@H]1c2ccc(CN(C)C)n2-c2cccc(Cl)c2S[C@@H]1c1ccccc1,Ki,[2],13 nM
same,Inhibition,Cavia porcellus [3],32%
same,Decrease,Cavia porcellus [4],41%
same,ED30,Cavia porcellus [5],850 nM
same,pIC50,[6],7.92
CC(=O)O[C@@H]1c2ccc(CN(C)C)n2-c2ccccc2S[C@@H]1c1ccccc1,IC50,[7],5200 nM
COc1ccc(C2Sc3ccccc3-n3c(CN(C)C)ccc32)cc1 (stereo unspecified),pIC50,Translocator protein [8],< 5.70
same,pIC50,[9],7.77
same,Ki,[10],0.19 nM
same,Inhibition,Cavia porcellus [11],10%
same,Decrease,Cavia porcellus [12],75%
same,pEC50,Cavia porcellus [13],6.09
same,Decrease,Cavia porcellus [14],30%
CCCC(=O)OC1=C(c2ccccc2)Sc2ccccc2-n2cccc21,IC50,[7],4.88 nM
COc1ccc(C2=C(OC(=O)c3cc(OC)c(OC)c(OC)c3)c3cccn3-c3ccccc3S2)cc1,IC50,Translocator protein [1],Not Active
COc1ccc(C2=C(OC(=O)c3cc(OC)c(OC)c(OC)c3)c3cccn3-c3cc(Cl)ccc3S2)cc1,IC50,Translocator protein [8],Not Active
COc1ccc([C@H]2Sc3ccccc3-n3c(CN(C)C)ccc3[C@H]2OC(C)=O)cc1,IC50,[7],136 nM
same,pIC50,Cavia porcellus [15],5.35
same,Inhibition,Cavia porcellus [11],56%
same,Decrease,Cavia porcellus [16],90%
same,Decrease,Cavia porcellus [4],87%
same,pEC50,Cavia porcellus [13],6.15
same,ED30,Cavia porcellus [5],1500 nM
COc1ccc(C2=C(OC(C)=O)c3cccn3-c3cc(Cl)ccc3S2)cc1,IC50,[7],132 nM
COc1ccc([C@H]2Sc3ccc(Cl)cc3-n3c(CN(C)C)ccc3[C@H]2OC(C)=O)cc1,Ki,[2],1.5 nM
same,IC50,[7],3.3 nM
same,Inhibition,Cavia porcellus [3],40%
same,Decrease,Cavia porcellus [16],61%
same,Decrease,Cavia porcellus [4],83%
same,pEC50,Cavia porcellus [13],6.18
same,ED30,Cavia porcellus [17],880 nM
CC(=O)OC1=C(c2ccccc2)Sc2ccc(Cl)cc2-n2cccc21,pIC50,Translocator protein [8],6.25
same,IC50,[7],150 nM
CC(=O)OC1=C(c2ccccc2)Sc2ccccc2-n2cccc21,IC50,[7],6 nM
same,pIC50,[6],6.66
COc1ccc(C2=C(OC(=O)N(C)C)c3cccn3-c3ccccc3S2)cc1,IC50,[18],Not Active
same,IC50,[7],420 nM
COc1ccc(C2=C(OC(C)=O)c3cccn3-c3ccccc3S2)cc1,IC50,[7],0.13 nM
same,Decrease,Cavia porcellus [16],26%
same,Decrease,Cavia porcellus [4],86%
same,pEC50,Cavia porcellus [13],6.51
same,Inhibition,Cavia porcellus [19],27%
same,pIC50,[6],6.47
COc1ccc(C2=C(OC(C)=O)c3cccn3-c3cc(C(F)(F)F)ccc3S2)cc1,IC50,Translocator protein [1],Not Active
same,IC50,[7],> 2000 nM
CCCC(=O)OC1=C(c2ccc(OC)cc2)Sc2ccccc2-n2cccc21,IC50,[7],16 nM
same,pIC50,[6],6.82
CCCCC(=O)OC1=C(c2ccccc2)Sc2ccccc2-n2cccc21,pIC50,[6],6.21
CC(=O)OC1=C(c2ccccc2)Sc2ccc(Cl)cc2-n2c(CN(C)C)ccc21,pIC50,Translocator protein [8],< 5.70
same,IC50,[7],960 nM
COc1ccc(C2=C(OC(C)=O)c3ccc(CN(C)C)n3-c3cc(Cl)ccc3S2)cc1,pIC50,Translocator protein [8],< 5.70
CC(=O)O[C@@H]1c2ccc(CN(C)C)n2-c2cc(C(F)(F)F)ccc2S[C@@H]1c1ccccc1,IC50,[7],300 nM
CC(=O)OC1=C(c2ccccc2)Sc2ccccc2-n2c(CN(C)C)ccc21,pIC50,Translocator protein [8],< 5.70
CC(=O)O[C@@H]1c2ccc(CN(C)C)n2-c2cc(Cl)ccc2S[C@@H]1c1ccccc1,IC50,[18],Not Active
same,IC50,[20],1230 nM
COc1ccc([C@@H]2Sc3ccccc3N(CCN(C)C)C(=O)[C@@H]2OC(C)=O)cc1 [DILTIAZEM],inhibition at 100 µM,Cavia porcellus [21],88%
same,pEC50,Cavia porcellus [22],6.10
same,Decrease,Cavia porcellus [23],94%
same,Decrease,Cavia porcellus [12],78%
same,ED30,Cavia porcellus [17],70 nM
